Data reported in ChEMBL document CHEMBL1132372, “The opioid mu agonist/delta antagonist DIPP-NH(2)[Psi] produces a potent analgesic effect, no physical dependence, and less tolerance than morphine in rats” (J Med Chem, 1999).
Square brackets hold non-standard residues; d marks the D form. Peptide text beside a SMILES is read from it. NMeDmt = CN[C@@H](Cc1c(C)cc(O)cc1C)C(=O)O; Dmt = Cc1cc(O)cc(C)c1C[C@H](N)C(=O)O; Tic = O=C(O)[C@@H]1Cc2ccccc2CN1

Columns and labels:
[1] = species on record: Cavia porcellus; assay: Compound was evaluated for inhibition of electrically evoked contractions of the GPI (guinea pig ileum); PA=Partial agonist; type: functional
In short: (§1)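 Inhibition of electrically evoked contractions of guinea pig ileum. Each preparation also run with a [Leu5]enkephalin standard dose-response curve, and test IC50 values normalised against it.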

[2] = species on record: Mus musculus; assay: Compound was evaluated for its antagonist potency against delta agonist […] by MVD assay(mouse vas deferens).; type: functional
[3] = species on record: Mus musculus; assay: Compound was evaluated for its antagonist potency against delta agonist deltorphin I, by MVD assay(mouse vas deferens).; type: functional
[4] = target: Delta-type opioid receptor (Rattus norvegicus, UniProt P33533); assay: Binding affinity for Opioid receptor delta 1 determined by displacing [3H]-DSLET from rat brain membrane binding sites
Sequence of Delta-type opioid receptor (P33533 whole entry): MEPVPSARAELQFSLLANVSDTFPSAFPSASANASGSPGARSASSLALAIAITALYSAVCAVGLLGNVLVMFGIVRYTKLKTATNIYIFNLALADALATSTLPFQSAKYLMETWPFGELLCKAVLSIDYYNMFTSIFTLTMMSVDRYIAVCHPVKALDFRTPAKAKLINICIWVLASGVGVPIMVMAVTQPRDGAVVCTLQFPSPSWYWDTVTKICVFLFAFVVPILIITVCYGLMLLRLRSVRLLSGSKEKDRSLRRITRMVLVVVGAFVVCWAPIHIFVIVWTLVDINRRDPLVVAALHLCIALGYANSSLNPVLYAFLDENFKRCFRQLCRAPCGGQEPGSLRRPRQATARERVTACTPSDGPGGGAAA

[5] = target: Mu-type opioid receptor (Rattus norvegicus, UniProt P33535); assay: Binding affinity for Opioid receptor mu 1 determined by displacing [3H]DAMGO from rat brain membrane binding sites
Sequence of Mu-type opioid receptor (P33535 whole entry): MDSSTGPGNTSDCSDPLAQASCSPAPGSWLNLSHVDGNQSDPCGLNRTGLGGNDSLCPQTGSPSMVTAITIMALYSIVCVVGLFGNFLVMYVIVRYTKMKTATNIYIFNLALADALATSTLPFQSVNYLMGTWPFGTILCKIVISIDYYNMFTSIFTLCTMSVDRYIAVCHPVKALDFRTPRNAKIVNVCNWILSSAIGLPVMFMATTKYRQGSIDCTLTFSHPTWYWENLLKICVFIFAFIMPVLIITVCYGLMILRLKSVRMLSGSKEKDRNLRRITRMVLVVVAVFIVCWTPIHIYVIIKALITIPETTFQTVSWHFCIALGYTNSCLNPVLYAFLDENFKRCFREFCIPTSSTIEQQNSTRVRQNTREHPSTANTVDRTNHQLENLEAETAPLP

[6] = target: Kappa-type opioid receptor (Cavia porcellus, UniProt P41144); assay: Binding affinity for Opioid receptor kappa 1 determined by displacement of [3H]U-69593 from guinea pig brain membranes; set-up: species or system Membrane
Sequence of Kappa-type opioid receptor (P41144 whole entry): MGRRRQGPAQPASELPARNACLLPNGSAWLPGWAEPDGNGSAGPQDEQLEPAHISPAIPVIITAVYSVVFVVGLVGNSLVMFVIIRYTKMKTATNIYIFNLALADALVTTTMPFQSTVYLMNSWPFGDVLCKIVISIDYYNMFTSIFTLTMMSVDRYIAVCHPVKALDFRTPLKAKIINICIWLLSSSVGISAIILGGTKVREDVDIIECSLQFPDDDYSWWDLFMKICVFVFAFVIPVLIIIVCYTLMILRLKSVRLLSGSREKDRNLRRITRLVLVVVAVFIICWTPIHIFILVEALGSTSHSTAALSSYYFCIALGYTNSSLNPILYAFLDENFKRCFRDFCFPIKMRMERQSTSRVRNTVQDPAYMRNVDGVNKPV
In short: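 Guinea pig brain membranes incubated 2 h at 0 °C with 0.80 nM [3H]U69,593. IC50 taken from log dose-displacement curves; Ki by Cheng-Prusoff using Kd 2.9 nM.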

[7] = species on record: Rattus norvegicus; assay: Analgesic Potency of compound in Comparison with Morphine evaluated by rat tail flick test; type: functional
[8] = species on record: Cavia porcellus; assay: Compound was evaluated for antagonist potency against mu receptor. agonist TAPP by GPI (guinea pig ileum) assay.; type: functional
[9] = species on record: Cavia porcellus; assay: Compound was evaluated for inhibition of electrically evoked contractions of the GPI (guinea pig ileum); type: functional; in short: as §1

Row | SMILES | IC50 [1] | Ke [2] [nM] | Ke [3] [nM] | Ki [4] [nM] | Ki [5] [nM] | Ki [6] [nM] | ED50 [7] [µg] | Ke [8] [nM] | IC50 [9] [nM]
1 | CN[C@@H](Cc1c(C)cc(O)cc1C)C(=O)N1Cc2ccccc2C[C@H]1C(=O)N[C@@H](Cc1ccccc1)C(=O)N[C@@H](Cc1ccccc1)C(N)=O (H-[NMeDmt][Tic]FF-NH2) | Partial agonist | 0.235 | 0.233 | 0.393 | 4.08 | > 1000 |  |  | 
2 | CN1CC[C@]23c4c5ccc(O)c4O[C@H]2[C@@H](O)C=C[C@H]3[C@H]1C5 [MORPHINE] |  |  |  |  |  |  | 0.11 |  | 
3 | CN[C@@H](Cc1c(C)cc(O)cc1C)C(=O)N1Cc2ccccc2CC1CN[C@@H](Cc1ccccc1)C(=O)N[C@@H](Cc1ccccc1)C(N)=O (stereo partly drawn) |  | 22.1 | 54.4 | 61 | 76.2 | > 1000 |  | 64.5 | 
4 | Cc1cc(O)cc(C)c1C[C@H](N)C(=O)N1Cc2ccccc2CC1CN[C@@H](Cc1ccccc1)C(=O)N[C@@H](Cc1ccccc1)C(N)=O (stereo partly drawn) |  | 0.537 | 0.486 |  |  | > 1000 |  |  | 7.71
5 | Cc1cc(O)cc(C)c1C[C@H](N)C(=O)N1Cc2ccccc2C[C@H]1C(=O)N[C@@H](Cc1ccccc1)C(=O)N[C@@H](Cc1ccccc1)C(N)=O (H-[Dmt][Tic]FF-NH2) |  |  |  |  |  | > 1000 |  |  | 
